Experimental data reported in ChEMBL document CHEMBL5724801, “EUbOPEN Chemogenomics Library - Multiplex” (2024).
“And” between values parts separate entries of the source, which are not always exact repeats. Equal entries are not always repeated.

Tests used:
HEK-293T = assay: Multiplex assay against HEK293T; format: toxicity, cell-based; details: human
Outline: (§1)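 Hoechst33342, BioTracker Green Microtubule Cytoskeleton Dye, MitoTracker Red and Annexin V Alexa Fluor 680 were added to live cells at seeding, and imaging on a CQ1 microscope at 37°C and 5% CO2 followed compound addition. Gating by CellPathfinder machine learning separated cells into Hoechst high-intensity objects or normal cells, then normal cells into healthy, pyknosed or fragmented nuclei, then pyknosed cells into mitotic or apoptotic. Per cents of healthy-nucleus cells are reported for the tubulin, mitochondrial-mass and membrane-permeability phenotypes.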

Fibroblast = assay: Multiplex assay against human fibroblast; format: toxicity, cell-based; outline: as §1
[1] = 24 h, 1 µM, compound concentration 1 uM
[2] = 24 h, 10 µM, compound concentration 10 uM
[3] = 48 h, 1 µM, compound concentration 1 uM
[4] = 48 h, 10 µM, compound concentration 10 uM
[5] = 12 h, 1 µM, compound concentration 1 uM
[6] = 12 h, 10 µM, compound concentration 10 uM

SMILES: CCn1cnc2c(-c3ccc(F)c(-c4ccc(S(=O)(=O)CC)cc4OC)c3)cnnc21 [DARIGABAT]
- Population Mitochondria Different-Phenotype (%) (HEK-293T; [1]): 24.46% and 31.25%
- Population Mitotic Cells (%) (HEK-293T; [1]): 81.33% and 67.78%
- Population Normal (%) (HEK-293T; [1]): 99.78% and 98.25%
- Population Pyknosed Nuclei (%) (HEK-293T; [1]): 36.56% and 80.36%
- Population Tubulin-Different-Phenotype (%) (HEK-293T; [1]): 17.63% and 6.25%
- Population Apoptotic (%) (HEK-293T; [2]): 40.69% and 29.17%
- Population Fragmented Nuclei (%) (HEK-293T; [2]): 0.43% and 1.46%
- Population Hoechst High Intensity Objects (%) (HEK-293T; [2]): 0.86% and 0%
- Population Membrane Permeable-Phenotype (%) (HEK-293T; [2]): 0% and 6.67%
- Population Mitochondria Different-Phenotype (%) (HEK-293T; [2]): 61.9% and 46.67%
- Population Mitotic Cells (%) (HEK-293T; [2]): 59.31% and 70.83%
- Population Normal (%) (HEK-293T; [2]): 99.14% and 100%
- Population Pyknosed Nuclei (%) (HEK-293T; [2]): 63.04% and 87.59%
- Total Cell Count (HEK-293T; [2]): 232 and 137
- Population Apoptotic (%) (HEK-293T; [3]): 12.68% and 27.16%
- Population Fragmented Nuclei (%) (HEK-293T; [3]): 3.42% and 2.05%
- Population Healthy Nuclei (%) (HEK-293T; [3]): 77.19% and 42.47%
- Population Hoechst High Intensity Objects (%) (HEK-293T; [3]): 0%
- Population Membrane Permeable-Phenotype (%) (HEK-293T; [3]): 3.54% and 1.61%
- Population Mitochondria Different-Phenotype (%) (HEK-293T; [3]): 36.28% and 61.29%
- Population Mitotic Cells (%) (HEK-293T; [3]): 87.32% and 72.84%
- Population Normal (%) (HEK-293T; [3]): 100%
- Population Pyknosed Nuclei (%) (HEK-293T; [3]): 19.4% and 55.48%
- Population Apoptotic (%) (HEK-293T; [4]): 55.34% and 39.62%
- Population Fragmented Nuclei (%) (HEK-293T; [4]): 1.71% and 3.1%
- Population Hoechst High Intensity Objects (%) (HEK-293T; [4]): 0.34% and 0%
- Population Membrane Permeable-Phenotype (%) (HEK-293T; [4]): 1.08% and 0%
- Population Mitochondria Different-Phenotype (%) (HEK-293T; [4]): 92.97% and 73.68%
- Population Mitotic Cells (%) (HEK-293T; [4]): 44.66% and 60.38%
- Population Normal (%) (HEK-293T; [4]): 99.66% and 100%
- Population Pyknosed Nuclei (%) (HEK-293T; [4]): 35.15% and 82.17%
- Total Cell Count (HEK-293T; [4]): 294 and 129
- Population Apoptotic (%) (Fibroblast; [5]): 6.38% and 17.39%
- Population Fragmented Nuclei (%) (Fibroblast; [5]): 14.08% and 9%
- Population Healthy Nuclei (%) (Fibroblast; [5]): 52.82% and 80.09%
- Population Hoechst High Intensity Objects (%) (Fibroblast; [5]): 0%
- Population Membrane Permeable-Phenotype (%) (Fibroblast; [5]): 4% and 1.78%
- Population Mitochondria Different-Phenotype (%) (Fibroblast; [5]): 14.67% and 11.24%
- Population Mitotic Cells (%) (Fibroblast; [5]): 93.62% and 82.61%
- Population Normal (%) (Fibroblast; [5]): 100%
- Population Tubulin-Different-Phenotype (%) (Fibroblast; [5]): 21.33% and 23.08%
- Total Cell Count (Fibroblast; [5]): 142 and 211
- Population Apoptotic (%) (Fibroblast; [6]): 12.5% and 19.64%
- Population Healthy Nuclei (%) (Fibroblast; [6]): 48.7% and 72.25%
- Population Hoechst High Intensity Objects (%) (Fibroblast; [6]): 0%
- Population Membrane Permeable-Phenotype (%) (Fibroblast; [6]): 13.33% and 8.61%
- Population Mitochondria Different-Phenotype (%) (Fibroblast; [6]): 14.67% and 16.56%
- Population Mitotic Cells (%) (Fibroblast; [6]): 87.5% and 80.36%
- Population Normal (%) (Fibroblast; [6]): 100%
- Population Tubulin-Different-Phenotype (%) (Fibroblast; [6]): 54.67% and 72.85%
- Total Cell Count (Fibroblast; [6]): 154 and 209
- Population Apoptotic (%) (Fibroblast; [1]): 11.11% and 23.08%
- Population Fragmented Nuclei (%) (Fibroblast; [1]): 13.37% and 6.44%
- Population Healthy Nuclei (%) (Fibroblast; [1]): 60.47% and 87.13%
- Population Hoechst High Intensity Objects (%) (Fibroblast; [1]): 0%
- Population Membrane Permeable-Phenotype (%) (Fibroblast; [1]): 0.96% and 3.41%
- Population Mitochondria Different-Phenotype (%) (Fibroblast; [1]): 9.62% and 6.82%
- Population Mitotic Cells (%) (Fibroblast; [1]): 88.89% and 76.92%
- Population Normal (%) (Fibroblast; [1]): 100%
- Population Tubulin-Different-Phenotype (%) (Fibroblast; [1]): 19.23% and 19.89%
- Total Cell Count (Fibroblast; [1]): 172 and 202
- Population Apoptotic (%) (Fibroblast; [2]): 23.08% and 22.22%
- Population Healthy Nuclei (%) (Fibroblast; [2]): 57.56% and 78.38%
- Population Hoechst High Intensity Objects (%) (Fibroblast; [2]): 0%
- Population Membrane Permeable-Phenotype (%) (Fibroblast; [2]): 11.11% and 3.45%
- Population Mitochondria Different-Phenotype (%) (Fibroblast; [2]): 14.14% and 19.54%
- Population Mitotic Cells (%) (Fibroblast; [2]): 76.92% and 77.78%
- Population Normal (%) (Fibroblast; [2]): 100%
- Population Tubulin-Different-Phenotype (%) (Fibroblast; [2]): 52.53% and 70.69%
- Total Cell Count (Fibroblast; [2]): 172 and 222
- Population Apoptotic (%) (Fibroblast; [3]): 28.57% and 56.25%
- Population Fragmented Nuclei (%) (Fibroblast; [3]): 13.07% and 8%
- Population Healthy Nuclei (%) (Fibroblast; [3]): 82.95% and 84%
- Population Hoechst High Intensity Objects (%) (Fibroblast; [3]): 0%
- Population Membrane Permeable-Phenotype (%) (Fibroblast; [3]): 1.37% and 1.79%
- Population Mitochondria Different-Phenotype (%) (Fibroblast; [3]): 19.18% and 6.55%
- Population Mitotic Cells (%) (Fibroblast; [3]): 71.43% and 43.75%
- Population Normal (%) (Fibroblast; [3]): 100%
- Total Cell Count (Fibroblast; [3]): 176 and 200
- Population Apoptotic (%) (Fibroblast; [4]): 34.62% and 60%
- Population Healthy Nuclei (%) (Fibroblast; [4]): 68.28% and 85.52%
- Population Hoechst High Intensity Objects (%) (Fibroblast; [4]): 0%
- Population Membrane Permeable-Phenotype (%) (Fibroblast; [4]): 4.72% and 11.64%
- Population Mitochondria Different-Phenotype (%) (Fibroblast; [4]): 15.75% and 8.99%
- Population Mitotic Cells (%) (Fibroblast; [4]): 65.38% and 40%
- Population Normal (%) (Fibroblast; [4]): 100%
- Population Tubulin-Different-Phenotype (%) (Fibroblast; [4]): 34.65% and 64.55%
- Total Cell Count (Fibroblast; [4]): 186 and 221
